Experimental data taken from ChEMBL document CHEMBL4184234, “Synthesis of novel (-)-epicatechin derivatives as potential endothelial GPER agonists: Evaluation of biological effects” (Bioorg Med Chem Lett, 2018).
Calls of active or inactive are those of the source. No cut-off for these calls is given here.

Key:
Bos taurus [1] = species: Bos taurus; assay: Agonist activity at GPER in BCAEC assessed as increase in eNOS Ser1179 phosphorylation at 1 uM pre-incubated with 1 uM GPER antagonist G15 for 30 mins followed by compound incubation for 10 mins by Western blot relative to untreated control; set-up: scale not given: the % may be the effect or the level left
How it was run: (§1)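 Bovine coronary artery endothelial cells stimulated 10 min with 1 μM ligand; (−)-epicatechin at 1 μM as reference. For GPER blockade, cells pre-incubated 30 min with G15 (1 μM) before ligand. Ser1179-phosphorylated eNOS immunodetected by Western blot. Control set to 1, or Epi set to 100% with derivatives expressed as percent of Epi. Mean ± SEM, n=5 per group.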

Bos taurus [2] = species: Bos taurus; assay: Agonist activity at GPER in BCAEC assessed as increase in nitric oxide production at 1 uM pre-incubated with 1 uM GPER antagonist G15 for 30 mins followed by compound incubation for 10 mins by nitrate/nitrite fluorometric assay relative to untreated control; set-up: scale not given: the % may be the effect or the level left
How it was run: (§2)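 BCAEC given 1 μM ligand for 10 min, with 1 μM (−)-epicatechin as reference; GPER blockade by 30 min pre-incubation with 1 μM G15 before ligand. Nitrates/nitrites in supernatant measured as surrogate of NO synthesis. Values normalized to control (set to 1) or to Epi (100%). Mean ± SEM, n=5 per group.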

Bos taurus [3] = species: Bos taurus; assay: Binding affinity to GPER in BCAEC protein extracts using compound loaded on to affinity chromatography Agarose columns incubated overnight at 4 degC with mild tumbling by Coomassie-blue staining based SDS-PAGE and Western blot method
How it was run: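 Propargyl derivative coupled to agarose-azide beads by click chemistry; coupling gauged by fluorescence of washings against an external calibration curve. Three control columns lacked ligand and/or copper sulfate/ascorbate. BCAEC protein extract (0.8–1.0 mg) loaded, overnight 4 °C with mild tumbling. Washed with 5 mM EDTA/0.5% SDS/250 mM NaCl in PBS pH 7.5, then PBS. Eluted in PBS with 8 M urea, concentrated, run on SDS-PAGE with Coomassie staining. Western blot used monoclonal GPER antibody.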

Bos taurus [4] = species: Bos taurus; assay: Agonist activity at GPER in BCAEC assessed as increase in nitric oxide production at 1 uM incubated for 10 mins by nitrate/nitrite fluorometric assay relative to untreated (-)-epicatechin; how it was run: as §2
Bos taurus [5] = species: Bos taurus; assay: Agonist activity at GPER in BCAEC assessed as increase in eNOS Ser1179 phosphorylation at 1 uM incubated for 10 mins by Western blot relative to untreated (-)-epicatechin; how it was run: as §1

| Activity (Bos taurus [1]) [%] | Activity (Bos taurus [2]) [%] | Activity (Bos taurus [3]) | Activity (Bos taurus [4]) [%] | Activity (Bos taurus [5]) [%] | Structure (SMILES) |
| --- | --- | --- | --- | --- | --- |
| 55.6 | 60 | Active |  |  | Oc1cc(O)c2c(c1)O[C@H](c1ccc(O)c(O)c1)[C@H](O)C2 |
| 53 | 41.8 |  | 54.5 | 64.8 | CS(=O)(=O)O[C@@H]1Cc2c(O)cc(O)cc2O[C@@H]1c1ccc(O)c(O)c1 |
| 59.3 | 70.9 |  | 142 | 137 | C#CCO[C@@H]1Cc2c(O)cc(O)cc2O[C@@H]1c1ccc(O)c(O)c1 |

Continued, molecule first:

| Structure (SMILES) | Activity (Bos taurus [1]) [%] | Activity (Bos taurus [2]) [%] | Activity (Bos taurus [3]) | Activity (Bos taurus [4]) [%] | Activity (Bos taurus [5]) [%] |
| --- | --- | --- | --- | --- | --- |
| C#CCOc1cc(OCC#C)c2c(c1)O[C@H](c1ccc(OCC#C)c(OCC#C)c1)[C@H](O)C2 | 57.4 | 63.6 |  | 107 | 111 |
| C#CCOc1cc(OCC#C)c2c(c1)O[C@H](c1ccc(OCC#C)c(OCC#C)c1)[C@H](OCC#C)C2 | 54.8 | 60 |  | 102 | 92.6 |
